Experiment [1] deals with Kappa-type opioid receptor (Homo sapiens) (UniProt P41145). In words: Competitive antagonist activity against human kappa opioid receptor overexpressed in CHO cells assessed as inhibition of U69,593-stimulated [35S]GTP-gamma-S binding by liquid scintillation counting. In kind it is functional, cell-based. The method in brief: (§1)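 CHO cells overexpressing human μ, δ or κ opioid receptor; membrane homogenates (20–40 μg protein) incubated 1 h at room temperature with 0.1 nM [35S]GTP-γ-S and 1 μM GDP in 50 mM HEPES pH 7.4, in duplicate. Agonist concentration–response curves run with or without one test-compound concentration (screen at 10 μM). Filtration, scintillation counting, normalized to basal; EC50 by four-parameter logistic; Ke = [L]/(DR − 1).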

Experiment [2] addresses Mu-type opioid receptor (Homo sapiens) (UniProt P35372). In words: Competitive antagonist activity against human Mu opioid receptor overexpressed in CHO cells assessed as inhibition of DAMGO-stimulated [35S]GTP-gamma-S binding by liquid scintillation counting. In kind it is functional, cell-based. In a few lines:
as §1

For experiment [3], the target named is Delta-type opioid receptor (Homo sapiens) (UniProt P41143). In words: Competitive antagonist activity against human delta opioid receptor overexpressed in CHO cells assessed as inhibition of DPDPE-stimulated [35S]GTP-gamma-S binding by liquid scintillation counting. It is filed as functional, cell-based. In a few lines: as §1
The species named for experiment [4] is Homo sapiens. In words: Selectivity ratio of Ke(app) for human Mu opioid receptor to ratio of Ke(app) for human kappa opioid receptor.
Experiment [5] is filed under the species Homo sapiens. In words: Selectivity ratio of Ke(app) for human delta opioid receptor to ratio of Ke(app) for human kappa opioid receptor.

Structures are written as SMILES.

For `COc1cc(/C=C/c2ccc(OC)c(OC)c2)c(C/C=C(\C)CCC=C(C)C)c(OC)c1`, the Ke in experiment [1], in experiment [2] and in experiment [3] was above 10 µM throughout.

As for `CC(C)=CCC/C(C)=C/Cc1c(O)cc(O)cc1/C=C/c1ccc(O)c(O)c1CC=C(C)C`, the Ke was found to be 0.2 µM in experiment [1], 0.57 µM in experiment [2] and 2.9 µM in experiment [3]. Also, the Ratio in experiment [4] came to 2.9; in experiment [5] it was 14.5.

Regarding `COc1cc(/C=C/c2ccc(OC)c(OC)c2CC=C(C)C)c(C/C=C(\C)CCC=C(C)C)c(OC)c1`, the Ke in experiment [1], in experiment [2] and in experiment [3] was above 10 µM each time.

Turning to `CC(C)=CCC/C(C)=C/Cc1c(O)cc(/C=C/c2ccc(O)c(O)c2)cc1O`, the Ke in experiment [1], in experiment [2] and in experiment [3] was above 10 µM throughout.

Regarding `CC(C)=CCc1c(O)cc(/C=C/c2ccc(O)c(O)c2)cc1O`, the Ke in experiment [1], in experiment [2] and in experiment [3] was above 10 µM throughout.

With `COc1cc(/C=C/c2cc(O)c(O)c(CC=C(C)C)c2)c(C/C=C(\C)CCC=C(C)C)c(OC)c1`, the figures for the Ke in experiment [1], in experiment [2] and in experiment [3] were 0.15 µM, above 10 µM and above 10 µM, respectively. Besides, the Ratio in experiment [4] and in experiment [5] was above 67 throughout.

As for `CC(C)=CCC/C(C)=C/CC/C(C)=C/Cc1c(O)cc(/C=C/c2ccc(O)cc2)cc1O`, the Ke came to 9 µM in experiment [1], 3 µM in experiment [2] and 6 µM in experiment [3]. In addition, the Ratio amounted to 0.33 in experiment [4] and 0.67 in experiment [5].

As for `CC(C)=CCc1c(O)cc(/C=C/c2ccc(O)cc2)cc1O`, the Ke in experiment [1], in experiment [2] and in experiment [3] was above 10 µM each time.

With `CC(C)=CCC/C(C)=C/Cc1c(O)cc(O)cc1/C=C/c1ccc(O)c(O)c1`, the Ke in experiment [1], in experiment [2] and in experiment [3] was above 10 µM each time.

`COc1cc(/C=C/c2ccc(O)c(O)c2)c(C/C=C(\C)CCC=C(C)C)c(OC)c1`: the Ke in experiment [1], in experiment [2] and in experiment [3] was above 10 µM throughout.

Take `COc1cc(/C=C/c2ccc(OC)c(O)c2CC=C(C)C)c(C/C=C(\C)CCC=C(C)C)c(OC)c1`: the Ke in experiment [1], in experiment [2] and in experiment [3] was above 10 µM throughout.

Source of the values: ChEMBL document CHEMBL3108689, “Stilbenes as κ-selective, non-nitrogenous opioid receptor antagonists” (J Nat Prod, 2014).
